The results in this text go back to ChEMBL document CHEMBL1130160 (J Med Chem, 1997).

SMILES strings stand for the structures.

What is called ED50 is the dose at which the effect has come halfway, by size or by number of responders. The IC50 is the point on the concentration scale where inhibition reaches its midpoint.

Test [1] has as its system Rattus norvegicus. As to the kind of experiment: Percent decrease in serum cholesterol relative to OVX control at 1.0 mg/kg in rats. In kind it is functional. In a few lines: (§1)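 OVX Sprague–Dawley rats (75 days old), 5–6 per group, dosed once daily by oral gavage for 4 consecutive days, starting 14 days after ovariectomy. Vehicle was 20% β-hydroxycyclodextrin at 1 mL/kg, or 1.5% carboxymethylcellulose in some cases. Rats were fasted after the last dose and bled by cardiac puncture next morning.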

Test [2] has as its system Rattus norvegicus. As to the kind of experiment: Percent decrease in serum cholesterol relative to OVX control at 0.1 mg/kg in rats. In kind it is functional. In a few lines:
as §1

Test [3] has as its system Rattus norvegicus. As to the kind of experiment: Dose required to reduce serum cholesterol by 50% relative to OVX controls was determined (in vivo). Format: functional. In a few lines: as §1
Test [4] concerns Rattus norvegicus. Put plainly: Percent decrease in serum cholesterol relative to OVX control at 10 mg/kg in rat was determined (in vivo). In kind it is functional. In a few lines:
as §1

For test [5], the system named is Rattus norvegicus. Put plainly: Minimum effective dose at which significant increase in uterine weight/body weight in rat was determined (in vivo). In kind it is functional. Conditions: read-out: MED. In a few lines: (§2)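 In 75-day OVX Sprague–Dawley rats dosed orally for 4 days, beginning 2 weeks post-ovariectomy with 5–6 rats per group, whole uteri were weighed the morning after fasting. MED is the lowest dose giving a significant (p≤0.05) rise in uterine weight/body weight, expressed as % increase over OVX controls ±SE.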

The subject of test [6] is Rattus norvegicus. As to the kind of experiment: Minimum effective dose at which significant increase in uterine weight/body weight in rat was determined (in vivo); expressed as % increase relative to ovariectomized (OVX) controls. In kind it is functional. In a few lines:
as §2

Test [7] concerns Rattus norvegicus. As to the kind of experiment: Minimum effective dose at which significant increase in uterine eosinophil peroxidase (EPO) activity in rat was determined (in vivo). Conditions: read-out: MED. Format: functional.
For a further test, the target named is Estrogen receptor (Homo sapiens, UniProt Q92731+P03372). Conditions: mcf7.
Test [8] deals with Rattus norvegicus. As to the kind of experiment: Percent decrease in serum cholesterol relative to OVX control at 0.1 mg/kg in rat was determined (in vivo). Format: functional. In a few lines: as §1
Test [9] relates to Rattus norvegicus. Put plainly: Eosinophil peroxidase activity expressed as Vmax was determined in rat (in vivo) Eosinophil peroxidase activity expressed as Vmax was determined in rat (in vivo). Format: functional. Set-up: unit not given here.
Test [10] deals with Rattus norvegicus. As to the kind of experiment: Percent decrease in serum cholesterol relative to OVX control at 1 mg/kg in rat. Format: functional. In a few lines: as §1

In the case of `O=C(c1ccc(OCCN2CCCCC2)cc1)c1c(C2CCCCC2)sc2cc(O)ccc12`, the Decrease with Rattus norvegicus [1] is reported as 52.9%; in the test with Rattus norvegicus [2], -0.1%; in the test on Rattus norvegicus [4], 61.7%. Moreover, in the test with Rattus norvegicus [3], the 50% effect level (ED50) was put at a dose of 2.1 mg/kg. In addition, the minimal effective dose with Rattus norvegicus [5] is 1 mg/kg; with Rattus norvegicus [7] it was above 10 mg/kg. Besides, in the test on Rattus norvegicus [6], the Increase is reported as 30.2%.
Turning to `CC(C)c1sc2cc(O)ccc2c1C(=O)c1ccc(OCCN2CCCCC2)cc1`, the results for the Decrease with Rattus norvegicus [1], in the test with Rattus norvegicus [2] and with Rattus norvegicus [4] were 30.5%, 12.4% and 35%, respectively. This compound also yielded an ED50 in the test on Rattus norvegicus [3] above 10 mg/kg. Further, the minimal effective dose in the test on Rattus norvegicus [5] and in the test with Rattus norvegicus [7] was above 10 mg/kg each time.
`Cc1sc2cc(O)ccc2c1C(=O)c1ccc(OCCN2CCCCC2)cc1`: the figures for the Decrease with Rattus norvegicus [1], in the test with Rattus norvegicus [2] and in the test with Rattus norvegicus [4] were 53.8%, 8.3% and 62.9%, respectively. This compound gave an ED50 with Rattus norvegicus [3] of 1.8 mg/kg. In addition, the minimal effective dose in the test on Rattus norvegicus [5] and with Rattus norvegicus [7] was above 10 mg/kg each time.
As for `NC(=O)c1ccc2c(C(=O)c3ccc(OCCN4CCCCC4)cc3)c(-c3ccc(O)cc3)sc2c1`, the Decrease in the test with Rattus norvegicus [1] is -14.9%. On Estrogen receptor, the IC50 came to 1 µM. Moreover, the minimal effective dose in the test on Rattus norvegicus [5] was 10 mg/kg; in the test with Rattus norvegicus [7], above 10 mg/kg. Also, the Increase in the test with Rattus norvegicus [6] worked out at 30.7%.
As for `O=C(c1ccc(OCCN2CCCCC2)cc1)c1c(-c2cccs2)sc2cc(O)ccc12`, in the test with Rattus norvegicus [1], the Decrease is on record as -0.9%. This compound also registered a half-maximal inhibitory concentration (IC50) at Estrogen receptor of 0.02 µM. For the same compound, the 50% effective dose (ED50) in the test on Rattus norvegicus [3] stood at 11 mg/kg. Moreover, the minimal effective dose with Rattus norvegicus [5] was 1 mg/kg; in the test with Rattus norvegicus [7], above 10 mg/kg.
Turning to `O=C(c1ccc(OCCN2CCCCC2)cc1)c1c(C2CCCC2)sc2cc(O)ccc12`, the Decrease with Rattus norvegicus [1] stood at 55.6%; in the test on Rattus norvegicus [2] it was 18.4%; with Rattus norvegicus [4], 69.6%. Besides, in the test on Rattus norvegicus [3], the median effective dose (ED50) is 1.2 mg/kg. Further, the minimal effective dose in the test on Rattus norvegicus [5] and in the test with Rattus norvegicus [7] was above 10 mg/kg each time.
With `O=C(c1ccc(OCCN2CCCCC2)cc1)c1c(-c2ccsc2)sc2cc(O)ccc12`, the Decrease in the test on Rattus norvegicus [2] turned out to be 0.6%; in the test with Rattus norvegicus [4], 31.8%. Further, the IC50 against Estrogen receptor is 0.01 µM. Besides, the median effective dose (ED50) in the test with Rattus norvegicus [3] was above 10 mg/kg. The minimal effective dose in the test with Rattus norvegicus [5] is 10 mg/kg; in the test with Rattus norvegicus [7], above 10 mg/kg.
`O=C(c1ccc(OCCN2CCCCC2)cc1)c1c(-c2ccncc2)sc2cc(O)ccc12`: the Decrease came to 24% in the test on Rattus norvegicus [1], 7.2% with Rattus norvegicus [2] and 47.6% in the test with Rattus norvegicus [4]. For the same compound, the IC50 against Estrogen receptor is 0.1 µM. Further, the 50% effect level in the test with Rattus norvegicus [3] (ED50) was put at a dose of 14.6 mg/kg. The minimal effective dose in the test on Rattus norvegicus [5] was 1 mg/kg; in the test on Rattus norvegicus [7] it was above 10 mg/kg. Moreover, the Increase in the test on Rattus norvegicus [6] came to 33.3%.
Regarding `C=Cc1ccc(-c2sc3cc(O)ccc3c2C(=O)c2ccc(OCCN3CCCCC3)cc2)cc1`, the Decrease in the test with Rattus norvegicus [8] is listed as -7%; in the test on Rattus norvegicus [4], 49.7%; in the test with Rattus norvegicus [10], 41.5%. Moreover, in the test on Rattus norvegicus [3], the ED50 was found to be 10 mg/kg. The minimal effective dose was 0.1 mg/kg in the test on Rattus norvegicus [5] and 1 mg/kg in the test on Rattus norvegicus [7]. The Eosinophil peroxidase activity (Vmax) in the test on Rattus norvegicus [9] is 48. The same compound returned an Increase in the test on Rattus norvegicus [6] of 26.9%.
For the compound `CCCCc1ccc(-c2sc3cc(O)ccc3c2C(=O)c2ccc(OCCN3CCCCC3)cc2)cc1`, the concentration for half-maximal inhibition (IC50) against Estrogen receptor came out at 0.01 µM. Further, the values for the Decrease in the test with Rattus norvegicus [8], in the test with Rattus norvegicus [4] and in the test with Rattus norvegicus [10] were 21.3%, 72% and 14.5%, respectively. The compound further registered an ED50 in the test on Rattus norvegicus [3] of 2.3 mg/kg. Besides, the minimal effective dose with Rattus norvegicus [5] was above 10 mg/kg; in the test on Rattus norvegicus [7] it was 10 mg/kg. This compound also displayed an Eosinophil peroxidase activity (Vmax) with Rattus norvegicus [9] of 20.8.
As for `COC(=O)c1ccc(-c2sc3cc(O)ccc3c2C(=O)c2ccc(OCCN3CCCCC3)cc2)cc1`, the Decrease with Rattus norvegicus [8] is on record as 23.8%; in the test with Rattus norvegicus [4], 56.1%; in the test on Rattus norvegicus [10], 42.1%. The compound also came in with an ED50 in the test on Rattus norvegicus [3] of 3.8 mg/kg. Moreover, the minimal effective dose came to 1 mg/kg in the test on Rattus norvegicus [5] and 10 mg/kg in the test on Rattus norvegicus [7]. The compound further yielded an Eosinophil peroxidase activity (Vmax) in the test on Rattus norvegicus [9] of 13.2. In the test with Rattus norvegicus [6], this compound had an Increase of 37.2%.
On Estrogen receptor, `COc1ccc2c(C(=O)c3ccc(OCCN4CCCCC4)cc3)c(-c3ccc(O)cc3)sc2c1` displayed a half-maximal inhibitory concentration (IC50) of 0.25 µM. For the same compound, the figures for the Decrease with Rattus norvegicus [8], in the test with Rattus norvegicus [4] and in the test on Rattus norvegicus [10] were 54.8%, 50% and 64.5%, respectively. Further, the median effective dose (ED50) with Rattus norvegicus [3] is below 0.1 mg/kg. Besides, the minimal effective dose was 1 mg/kg in the test on Rattus norvegicus [5] and above 10 mg/kg in the test on Rattus norvegicus [7]. This compound had an Increase in the test with Rattus norvegicus [6] of 33.5%.
Consider `CCc1sc2cc(O)ccc2c1C(=O)c1ccc(OCCN2CCCCC2)cc1`, for which the Decrease with Rattus norvegicus [1] amounted to 26.5%; with Rattus norvegicus [2], 4.4%; with Rattus norvegicus [4] it was 31.1%. In addition, the values for the minimal effective dose in the test with Rattus norvegicus [5] and with Rattus norvegicus [7] were 10 mg/kg and above 10 mg/kg, respectively. Also, in the test with Rattus norvegicus [6], the Increase was found to be 55.03%.
The compound `Cl.O=C(c1ccc(OCCN2CCCCC2)cc1)c1c(-c2ccc(O)cc2)sc2cc(Cl)ccc12` came in with an IC50 on Estrogen receptor of 1 µM. Also, the Decrease with Rattus norvegicus [8] is given as -5.1%; with Rattus norvegicus [4], 37.6%; in the test on Rattus norvegicus [10] it was -6.8%. Moreover, in the test with Rattus norvegicus [3], the ED50 is above 10 mg/kg. Further, the minimal effective dose in the test with Rattus norvegicus [5] is 10 mg/kg; with Rattus norvegicus [7], above 10 mg/kg. This compound also came in with an Increase in the test on Rattus norvegicus [6] of 49.6%.
On Estrogen receptor, `Cl.O=C(c1ccc(OCCN2CCCCC2)cc1)c1c(-c2ccc(Cl)cc2)sc2cc(O)ccc12` displayed a half-maximal inhibitory concentration (IC50) of 0.001 µM. For the same compound, the Decrease is reported as 32.3% in the test on Rattus norvegicus [8], 65% in the test on Rattus norvegicus [4] and 69.9% with Rattus norvegicus [10]. Besides, the ED50 in the test with Rattus norvegicus [3] worked out at 0.3 mg/kg. Also, the minimal effective dose in the test with Rattus norvegicus [5] is 0.1 mg/kg; in the test on Rattus norvegicus [7], above 10 mg/kg. Further, the Increase in the test on Rattus norvegicus [6] is recorded as 56.5%.
In turn, `COc1ccc(-c2sc3cc(OC)ccc3c2C(=O)c2ccc(OCCN3CCCCC3)cc2)cc1.Cl` displayed a half-inhibitory concentration (IC50) on Estrogen receptor of 0.3 µM. Moreover, the Decrease in the test on Rattus norvegicus [8] turned out to be 62.2%; in the test on Rattus norvegicus [4], 68.5%; in the test with Rattus norvegicus [10], 78%. For the same compound, the median effective dose (ED50) in the test on Rattus norvegicus [3] was below 0.1 mg/kg. In addition, the minimal effective dose was 0.1 mg/kg in the test on Rattus norvegicus [5] and above 10 mg/kg with Rattus norvegicus [7]. This compound also registered an Increase in the test with Rattus norvegicus [6] of 57.3%.
Turning to `O=C(c1ccc(OCCN2CCCCC2)cc1)c1c(-c2cccc3ccccc23)sc2cc(O)ccc12`, the Decrease is given as 53.9% in the test with Rattus norvegicus [1], 40.1% with Rattus norvegicus [2] and 67.8% in the test with Rattus norvegicus [4]. At Estrogen receptor, this compound showed a half-inhibitory concentration (IC50) of 0.0008 µM. Besides, in the test on Rattus norvegicus [3], the 50% effect level (ED50) was put at a dose of 0.5 mg/kg. In addition, the minimal effective dose in the test on Rattus norvegicus [5] and in the test with Rattus norvegicus [7] was above 10 mg/kg throughout.
For `O=C(c1ccc(OCCN2CCCCC2)cc1)c1c(-c2cc[n+]([O-])cc2)sc2cc(O)ccc12`, the Decrease in the test on Rattus norvegicus [1] is 1.8%; with Rattus norvegicus [2], -16.6%; in the test with Rattus norvegicus [4] it was 42.6%. At Estrogen receptor, this compound registered an IC50 of 0.1 µM. Also, the ED50 in the test with Rattus norvegicus [3] is above 10 mg/kg. Besides, the minimal effective dose in the test on Rattus norvegicus [5] and with Rattus norvegicus [7] was above 10 mg/kg in each case.
In turn, `Cl.O=C(c1ccc(OCCN2CCCCC2)cc1)c1c(-c2ccccc2)sc2ccccc12` had an IC50 against Estrogen receptor of 0.3 µM. Further, the Decrease in the test on Rattus norvegicus [8] is reported as 59.4%; in the test on Rattus norvegicus [4] it was 45.6%; in the test with Rattus norvegicus [10], 72.6%. The ED50 in the test on Rattus norvegicus [3] is below 0.1 mg/kg. In addition, the values for the minimal effective dose in the test on Rattus norvegicus [5] and with Rattus norvegicus [7] were 0.1 mg/kg and above 10 mg/kg, respectively. Besides, the Increase in the test on Rattus norvegicus [6] came to 59.2%.
